{"data": "Results gathered from unrelated publications", "target": "Mitogen-activated protein kinase kinase kinase 3 (MAP3K3, Homo sapiens, UniProt Q99759)", "Residues used in one study (Q99759 1-626)": "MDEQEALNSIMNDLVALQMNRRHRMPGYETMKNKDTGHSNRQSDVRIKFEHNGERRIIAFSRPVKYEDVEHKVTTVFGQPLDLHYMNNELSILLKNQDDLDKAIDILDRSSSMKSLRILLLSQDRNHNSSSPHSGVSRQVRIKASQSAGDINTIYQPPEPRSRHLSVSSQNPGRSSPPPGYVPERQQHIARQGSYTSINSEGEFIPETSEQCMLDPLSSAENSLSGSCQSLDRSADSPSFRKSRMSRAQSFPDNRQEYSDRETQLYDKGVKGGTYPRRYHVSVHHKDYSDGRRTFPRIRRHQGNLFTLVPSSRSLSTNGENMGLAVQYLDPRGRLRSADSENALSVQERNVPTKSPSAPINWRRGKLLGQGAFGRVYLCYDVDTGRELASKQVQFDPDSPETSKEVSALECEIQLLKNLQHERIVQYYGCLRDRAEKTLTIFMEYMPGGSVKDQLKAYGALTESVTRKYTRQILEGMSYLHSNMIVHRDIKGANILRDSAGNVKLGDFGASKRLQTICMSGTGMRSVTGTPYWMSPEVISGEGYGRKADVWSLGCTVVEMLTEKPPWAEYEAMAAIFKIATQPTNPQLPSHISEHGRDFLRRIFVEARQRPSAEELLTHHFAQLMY", "note": "Compare with care: the assays were run in different laboratories."}
{"Structure (SMILES)": "Cn1cc(-c2cccc(N3CCc4c(sc5c4CC(C)(C)C5)C3=O)c2CO)cc(Nc2ccncn2)c1=O", "observed": "enzyme activity", "mode": "inhibitor", "concentration": "1 µM", "endpoint": "inhibition", "value": "3%"}
{"Structure (SMILES)": "O=c1[nH]c2ccccc2n1C1CCN(Cc2ccc(-c3[nH]c4cc5ncnc5cc4nc3-c3ccccc3)cc2)CC1", "observed": "cell-free assay", "concentration": "0.5 µM", "endpoint": "remaining signal", "value": "101%"}
{"Structure (SMILES)": "Cn1cc(-c2cc(F)cc(N3CCn4c(cc5c4CCCC5)C3=O)c2CO)cc(Nc2ccc(N3CCN(C4COC4)CC3)cn2)c1=O", "observed": "enzyme activity", "mode": "inhibitor", "concentration": "0.1 µM", "endpoint": "inhibition", "value": "1%"}
{"Structure (SMILES)": "COc1ncccc1-c1cnn2ccc(N3CCN(C(=O)OC(C)C)CC3)nc12", "observed": "binding", "technique": "competition with immobilised ligand", "concentration": "1 µM", "endpoint": "remaining binding", "value": "100%"}
{"Structure (SMILES)": "CC(C)(C)c1cc(C=C(C#N)C#N)cc(Br)c1O", "observed": "enzyme activity", "mode": "inhibitor", "concentration": "0.5 µM", "endpoint": "remaining activity", "value": "118%"}
{"Structure (SMILES)": "Cc1nn(C)cc1-c1nc2c(N3CCN(Cc4ccc(Cl)cc4)CC3)c(Cl)cnc2[nH]1", "observed": "binding", "technique": "competition with immobilised ligand", "concentration": "1 µM", "endpoint": "remaining binding", "value": "91%"}
{"Structure (SMILES)": "Cn1cncc1[C@@](O)(COc1ccc(C#N)cc1-c1ccc(OC(F)(F)F)cc1)c1ccc(C#N)cc1", "observed": "cell-free assay", "technique": "competition with immobilised ligand", "concentration": "1 µM", "endpoint": "remaining binding", "value": "81%"}
{"Structure (SMILES)": "Nc1ncc(-c2nc(N3CCOCC3)nc(N3CCOCC3)n2)c(C(F)F)n1", "observed": "binding", "technique": "competition with immobilised ligand", "concentration": "10 µM", "endpoint": "remaining binding", "value": "72%"}
{"Structure (SMILES)": "COCc1c(-c2cc3cc(C)cc(OC)c3s2)c2c(N)ncnn2c1CN1CCNC(=O)C1", "observed": "cell-free assay", "technique": "competition with immobilised ligand", "concentration": "1 µM", "endpoint": "inhibition", "value": "95.3%"}
